This is an account of results in publication PMC4909612 (EBioMedicine, 2016).

pKd: −log10 of the molar value. Several values for one entry are separate records, joined by “and”; a condition that tells them apart may be missing. Identical values can stand only once.

In test [1] the test system is intracellular tyrosine kinase domain of human PDGFR-β. Put plainly: PDGFR-β activity assay kit. Type of test: biochemical. The settings on record: n = 6 each group. Summed up:
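Human PDGFR-β kinase activity was measured with a commercial PDGFR-β activity assay kit, n = 6 per group. Values are means ± SEM from three independent experiments, compared with the control group.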

Test [2] concerns the target human PDGFR-β (Met 1-Lys 531) protein with the Phe136/Ala136 and Phe138/Ala138 mutations (human) (UniProt P09619). Put plainly: SPR.
For test [3], the target named is human PDGFR-β (Met 1-Lys 531) protein (human) (UniProt P09619). Put plainly: SPR. (Surface plasmon resonance follows binding to a sensor surface in real time, without labels.)
Test [4] has the same target. Put plainly: MST.

As to `CCN(CC)CCNC(=O)c1c(C)[nH]c(/C=C2\C(=O)Nc3ccc(F)cc32)c1C` [sunitinib], the “effect on the activated intracellular tyrosine kinase domain / kinase activity of human PDGFR-β” value in test [1] is recorded as “very obvious inhibitory effect”.

In the case of destruxin A5 (peptide), the pKd (usually the negative decadic logarithm of the Kd, by convention in mol/L) was 4.00 in test [2]; 5.31 and 5.10 in test [3]; 5.27 in test [4]. Besides, the dH in test [3] was -2.28 kcal·M^(− 1).
